From ChEMBL document CHEMBL3272030, “Synthesis and biological properties of some spin-labeled 9-aminoacridines” (J Med Chem, 1976)
Activity calls are given as the source filed them. The calls are words filed in the database; no cut-off is given here.

Each compound was assayed on L1210 (assay: Cytotoxicity against mouse L1210 cells assessed as growth inhibition at 100 ug/ml after 24 hrs). Conditions: not given.
Format: functional
How it was run: (§1)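 L1210 leukemia cells seeded at 10^5 cells/ml and grown in static culture in RPMI 1630 medium with fetal calf serum. Drug tested at 0.01–100 µg/ml, with 24 h and 48 h exposures. Read-out is percent inhibition of growth. Assays were run in triplicate, and values are the mean of two separate experiments.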

| SMILES | growth inhibition (GI) |
| --- | --- |
| COc1ccc2nc3cc(Cl)ccc3c(NC3CC(C)(C)N([O])C(C)(C)C3)c2c1 | 6% |
| COc1ccc2nc3cc(Cl)ccc3c(NC3CC(C)(C)N([O])C(C)(C)C3)c2n1 | 0% |
| CC1(C)CC(Nc2c3ccccc3nc3ccccc23)CC(C)(C)N1[O] | 53% |

What follows are compounds tested on L1210 (assay: Cytotoxicity against mouse L1210 cells assessed as growth inhibition at 100 ug/ml after 48 hrs). Conditions: not given.
Format: functional
How it was run: as §1

| SMILES | growth inhibition (GI) |
| --- | --- |
| COc1ccc2nc3cc(Cl)ccc3c(NC3CC(C)(C)N([O])C(C)(C)C3)c2c1 | 78% |
| COc1ccc2nc3cc(Cl)ccc3c(NC3CC(C)(C)N([O])C(C)(C)C3)c2n1 | 38% |
| CC1(C)CC(Nc2c3ccccc3nc3ccccc23)CC(C)(C)N1[O] | 87% |

The compounds below were run on L1210 (assay: Cytotoxicity against mouse L1210 cells assessed as growth inhibition at 10 ug/ml after 24 hrs). Conditions: not given.
Format: functional
How it was run: as §1

| SMILES | growth inhibition (GI) |
| --- | --- |
| COc1ccc2nc3cc(Cl)ccc3c(NC3CC(C)(C)N([O])C(C)(C)C3)c2c1 | 11% |
| COc1ccc2nc3cc(Cl)ccc3c(NC3CC(C)(C)N([O])C(C)(C)C3)c2n1 | 0% |
| CC1(C)CC(Nc2c3ccccc3nc3ccccc23)CC(C)(C)N1[O] | 49% |

Each compound was assayed on L1210 (assay: Cytotoxicity against mouse L1210 cells assessed as growth inhibition at 10 ug/ml after 48 hrs). Conditions: not given.
Format: functional
How it was run: as §1

| SMILES | growth inhibition (GI) |
| --- | --- |
| COc1ccc2nc3cc(Cl)ccc3c(NC3CC(C)(C)N([O])C(C)(C)C3)c2c1 | 63% |
| COc1ccc2nc3cc(Cl)ccc3c(NC3CC(C)(C)N([O])C(C)(C)C3)c2n1 | 15% |
| CC1(C)CC(Nc2c3ccccc3nc3ccccc23)CC(C)(C)N1[O] | 84% |

Each compound was assayed on L1210 (assay: Cytotoxicity against mouse L1210 cells assessed as growth inhibition at 1 ug/ml after 24 hrs). Conditions: not given.
Format: functional
How it was run: as §1

| SMILES | growth inhibition (GI) |
| --- | --- |
| COc1ccc2nc3cc(Cl)ccc3c(NC3CC(C)(C)N([O])C(C)(C)C3)c2c1 | 9% |
| COc1ccc2nc3cc(Cl)ccc3c(NC3CC(C)(C)N([O])C(C)(C)C3)c2n1 | 0% |
| CC1(C)CC(Nc2c3ccccc3nc3ccccc23)CC(C)(C)N1[O] | 27% |

The compounds below were run on L1210 (assay: Cytotoxicity against mouse L1210 cells assessed as growth inhibition at 1 ug/ml after 48 hrs). Conditions: not given.
Format: functional
How it was run: as §1

| SMILES | growth inhibition (GI) |
| --- | --- |
| COc1ccc2nc3cc(Cl)ccc3c(NC3CC(C)(C)N([O])C(C)(C)C3)c2c1 | 24% |
| COc1ccc2nc3cc(Cl)ccc3c(NC3CC(C)(C)N([O])C(C)(C)C3)c2n1 | 0% |
| CC1(C)CC(Nc2c3ccccc3nc3ccccc23)CC(C)(C)N1[O] | 56% |

Each compound was assayed on L1210 (assay: Cytotoxicity against mouse L1210 cells assessed as growth inhibition at 0.1 ug/ml after 24 hrs). Conditions: not given.
Format: functional
How it was run: as §1

| SMILES | growth inhibition (GI) |
| --- | --- |
| COc1ccc2nc3cc(Cl)ccc3c(NC3CC(C)(C)N([O])C(C)(C)C3)c2c1 | 12% |
| COc1ccc2nc3cc(Cl)ccc3c(NC3CC(C)(C)N([O])C(C)(C)C3)c2n1 | 0% |
| CC1(C)CC(Nc2c3ccccc3nc3ccccc23)CC(C)(C)N1[O] | 1% |

Each compound was assayed on L1210 (assay: Cytotoxicity against mouse L1210 cells assessed as growth inhibition at 0.1 ug/ml after 48 hrs). Conditions: not given.
Format: functional
How it was run: as §1

| SMILES | growth inhibition (GI) |
| --- | --- |
| COc1ccc2nc3cc(Cl)ccc3c(NC3CC(C)(C)N([O])C(C)(C)C3)c2c1 | 7% |
| COc1ccc2nc3cc(Cl)ccc3c(NC3CC(C)(C)N([O])C(C)(C)C3)c2n1 | 0% |
| CC1(C)CC(Nc2c3ccccc3nc3ccccc23)CC(C)(C)N1[O] | 7% |

Each compound was assayed on L1210 (assay: Cytotoxicity against mouse L1210 cells assessed as growth inhibition at 0.01 ug/ml after 24 hrs). Conditions: not given.
Format: functional
How it was run: as §1

| SMILES | growth inhibition (GI) |
| --- | --- |
| COc1ccc2nc3cc(Cl)ccc3c(NC3CC(C)(C)N([O])C(C)(C)C3)c2c1 | 3% |
| COc1ccc2nc3cc(Cl)ccc3c(NC3CC(C)(C)N([O])C(C)(C)C3)c2n1 | 0% |
| CC1(C)CC(Nc2c3ccccc3nc3ccccc23)CC(C)(C)N1[O] | 0% |

These compounds were tested on L1210 (assay: Cytotoxicity against mouse L1210 cells assessed as growth inhibition at 0.01 ug/ml after 48 hrs). Conditions: not given.
Format: functional
How it was run: as §1

| SMILES | growth inhibition (GI) |
| --- | --- |
| COc1ccc2nc3cc(Cl)ccc3c(NC3CC(C)(C)N([O])C(C)(C)C3)c2c1 | 8% |
| COc1ccc2nc3cc(Cl)ccc3c(NC3CC(C)(C)N([O])C(C)(C)C3)c2n1 | 0% |
| CC1(C)CC(Nc2c3ccccc3nc3ccccc23)CC(C)(C)N1[O] | 2% |

What follows are compounds tested on Calf thymus DNA (assay: Binding affinity to calf thymus DNA assessed as decrease in DNA sedimentation coefficient at 5.2 x 10^-6 M relative to untreated control). Conditions: Bos taurus.
Format: nucleic-acid assay
How it was run: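 Calf thymus DNA was mixed with compound at 5.2 × 10^-6 M and incubated 30 min at about 22°. Sedimentation was run in an analytical ultracentrifuge at 20°, with UV scanning at 260 nm. Each run included a drug-free DNA control. Sedimentation coefficients were not corrected for density or viscosity.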

| SMILES | Ratio |
| --- | --- |
| COc1ccc2nc3cc(Cl)ccc3c(NC3CC(C)(C)N([O])C(C)(C)C3)c2c1 | 1.02 |
| COc1ccc2nc3cc(Cl)ccc3c(NC3CC(C)(C)N([O])C(C)(C)C3)c2n1 | 1.05 |
| CC1(C)CC(Nc2c3ccccc3nc3ccccc23)CC(C)(C)N1[O] | 1.04 |

The compounds below were run against T1, Bacterial DNA-directed RNA polymerase (Bacteria) (UniProt P0A8V2+P0A7Z4+P0A8T7+P0A800) (assay: Inhibition of Escherichia coli DNA-primed RNA polymerase activity using [8-14C]ATP at 400 ug/ml by scintillation counting). Conditions: not given.
Format: protein-complex assay
Parameters: scale not given: the % may be the effect or the level left
How it was run: (§2)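 Commercial E. coli RNA polymerase was used, with calf thymus DNA template (3.65 µg) in 0.125 ml containing Tris-HCl pH 8.0, MgCl2, β-mercaptoethanol, CTP/UTP/GTP (0.019 µmol each) and [8-14C]ATP (0.019 µmol). Compound in DMSO was added before the enzyme; controls received DMSO. Mixtures were incubated 10 min at 37°. Acid-insoluble label was collected by filter-disk assay and counted by liquid scintillation.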

T1 sequence (P0A7Z4 whole entry partner): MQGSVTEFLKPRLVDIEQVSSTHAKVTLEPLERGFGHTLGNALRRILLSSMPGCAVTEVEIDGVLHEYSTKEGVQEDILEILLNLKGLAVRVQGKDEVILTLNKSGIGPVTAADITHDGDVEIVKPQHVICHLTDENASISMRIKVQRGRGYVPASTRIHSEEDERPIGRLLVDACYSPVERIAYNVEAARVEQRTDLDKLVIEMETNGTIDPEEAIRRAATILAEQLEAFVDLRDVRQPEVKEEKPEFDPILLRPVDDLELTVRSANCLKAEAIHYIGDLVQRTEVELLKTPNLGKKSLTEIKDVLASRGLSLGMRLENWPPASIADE
T1 sequence (P0A800 2-91 partner limits assumed): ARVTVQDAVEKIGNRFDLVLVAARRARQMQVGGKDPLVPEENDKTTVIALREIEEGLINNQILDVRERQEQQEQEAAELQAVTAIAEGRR
T1 sequence (P0A8T7 whole entry partner): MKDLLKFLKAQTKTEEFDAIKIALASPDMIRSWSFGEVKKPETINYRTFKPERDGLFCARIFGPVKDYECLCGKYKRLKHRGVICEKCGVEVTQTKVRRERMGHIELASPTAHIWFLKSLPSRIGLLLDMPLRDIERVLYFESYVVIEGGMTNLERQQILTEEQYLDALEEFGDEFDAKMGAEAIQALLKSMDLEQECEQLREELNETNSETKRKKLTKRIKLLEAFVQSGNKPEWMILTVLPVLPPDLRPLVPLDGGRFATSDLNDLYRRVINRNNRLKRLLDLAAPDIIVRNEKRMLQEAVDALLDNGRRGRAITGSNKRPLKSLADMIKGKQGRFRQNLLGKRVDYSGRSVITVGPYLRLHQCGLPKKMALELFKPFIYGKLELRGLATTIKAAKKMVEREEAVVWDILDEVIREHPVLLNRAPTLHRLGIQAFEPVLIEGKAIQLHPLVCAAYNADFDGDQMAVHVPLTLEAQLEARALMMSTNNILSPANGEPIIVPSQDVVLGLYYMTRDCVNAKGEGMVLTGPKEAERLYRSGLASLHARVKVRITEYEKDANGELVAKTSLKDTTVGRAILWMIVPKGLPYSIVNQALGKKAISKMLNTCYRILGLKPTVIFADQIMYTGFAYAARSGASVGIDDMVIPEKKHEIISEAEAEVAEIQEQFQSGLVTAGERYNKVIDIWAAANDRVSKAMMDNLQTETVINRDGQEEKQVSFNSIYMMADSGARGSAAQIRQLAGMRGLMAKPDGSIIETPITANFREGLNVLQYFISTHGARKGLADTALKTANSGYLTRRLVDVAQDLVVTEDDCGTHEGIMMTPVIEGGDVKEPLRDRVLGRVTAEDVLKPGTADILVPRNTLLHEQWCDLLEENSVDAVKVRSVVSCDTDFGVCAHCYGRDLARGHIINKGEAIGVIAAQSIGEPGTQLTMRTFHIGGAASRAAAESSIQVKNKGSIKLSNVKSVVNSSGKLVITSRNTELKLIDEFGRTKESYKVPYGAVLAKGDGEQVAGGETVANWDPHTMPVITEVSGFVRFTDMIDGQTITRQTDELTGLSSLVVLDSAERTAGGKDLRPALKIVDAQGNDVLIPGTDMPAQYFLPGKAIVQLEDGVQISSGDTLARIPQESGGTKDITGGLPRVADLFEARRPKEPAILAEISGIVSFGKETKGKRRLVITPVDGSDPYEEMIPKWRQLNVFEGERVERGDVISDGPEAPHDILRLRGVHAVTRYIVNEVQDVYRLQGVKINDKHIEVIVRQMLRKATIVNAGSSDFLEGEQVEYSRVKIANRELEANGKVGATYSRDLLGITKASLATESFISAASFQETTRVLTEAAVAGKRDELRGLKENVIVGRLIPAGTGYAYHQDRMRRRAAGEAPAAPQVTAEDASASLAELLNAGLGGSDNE
T1 sequence (P0A8V2 whole entry): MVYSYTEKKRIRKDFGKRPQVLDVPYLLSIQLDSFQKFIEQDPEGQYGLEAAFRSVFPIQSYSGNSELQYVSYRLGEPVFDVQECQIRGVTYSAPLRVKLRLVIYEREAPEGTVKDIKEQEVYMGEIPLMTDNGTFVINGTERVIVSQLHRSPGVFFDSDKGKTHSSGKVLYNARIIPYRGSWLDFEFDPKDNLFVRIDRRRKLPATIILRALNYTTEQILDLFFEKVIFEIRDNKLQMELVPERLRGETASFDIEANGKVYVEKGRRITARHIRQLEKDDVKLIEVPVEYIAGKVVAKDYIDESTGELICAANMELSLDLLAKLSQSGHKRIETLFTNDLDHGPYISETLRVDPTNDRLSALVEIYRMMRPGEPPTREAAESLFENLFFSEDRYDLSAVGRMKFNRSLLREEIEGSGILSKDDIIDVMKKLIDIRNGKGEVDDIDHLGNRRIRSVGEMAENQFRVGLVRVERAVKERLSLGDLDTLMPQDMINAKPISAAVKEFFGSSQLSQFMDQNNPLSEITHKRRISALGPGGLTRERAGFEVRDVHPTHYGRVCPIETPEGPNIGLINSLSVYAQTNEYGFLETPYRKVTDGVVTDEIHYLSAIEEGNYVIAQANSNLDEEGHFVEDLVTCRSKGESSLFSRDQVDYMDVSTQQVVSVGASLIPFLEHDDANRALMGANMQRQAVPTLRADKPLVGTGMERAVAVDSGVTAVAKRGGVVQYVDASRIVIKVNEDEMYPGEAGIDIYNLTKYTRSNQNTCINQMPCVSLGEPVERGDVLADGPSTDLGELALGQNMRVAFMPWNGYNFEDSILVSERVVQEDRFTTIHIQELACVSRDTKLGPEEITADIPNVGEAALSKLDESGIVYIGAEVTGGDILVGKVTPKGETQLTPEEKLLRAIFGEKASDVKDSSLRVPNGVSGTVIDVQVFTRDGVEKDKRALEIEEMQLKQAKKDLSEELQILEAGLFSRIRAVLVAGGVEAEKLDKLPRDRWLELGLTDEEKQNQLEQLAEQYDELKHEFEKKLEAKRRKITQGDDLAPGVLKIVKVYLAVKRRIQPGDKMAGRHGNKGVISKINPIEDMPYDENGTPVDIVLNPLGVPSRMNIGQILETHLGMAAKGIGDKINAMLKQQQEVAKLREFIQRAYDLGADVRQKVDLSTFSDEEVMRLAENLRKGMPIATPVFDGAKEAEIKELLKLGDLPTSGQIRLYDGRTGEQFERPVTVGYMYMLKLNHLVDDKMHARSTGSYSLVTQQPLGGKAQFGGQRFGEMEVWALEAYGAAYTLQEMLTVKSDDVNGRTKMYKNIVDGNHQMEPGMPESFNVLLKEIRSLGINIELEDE

| SMILES | Activity |
| --- | --- |
| CC1(C)CC(Nc2c3ccccc3nc3ccccc23)CC(C)(C)N1[O] | 9% |

These compounds were tested against T1, Bacterial DNA-directed RNA polymerase (Bacteria) (assay: Stimulation of Escherichia coli DNA-primed RNA polymerase activity using [8-14C]ATP at 400 ug/ml by scintillation counting). Conditions: not given.
Format: protein-complex assay
How it was run: as §2

| SMILES | Activity |
| --- | --- |
| COc1ccc2nc3cc(Cl)ccc3c(NC3CC(C)(C)N([O])C(C)(C)C3)c2c1 | 116% |
| COc1ccc2nc3cc(Cl)ccc3c(NC3CC(C)(C)N([O])C(C)(C)C3)c2n1 | 108% |

Each compound was assayed against T1, Bacterial DNA-directed RNA polymerase (Bacteria) (assay: Inhibition of Escherichia coli DNA-primed RNA polymerase activity using [8-14C]ATP at 200 ug/ml by scintillation counting). Conditions: not given.
Format: protein-complex assay
Parameters: scale not given: the % may be the effect or the level left
How it was run: as §2

| SMILES | Activity |
| --- | --- |
| CC1(C)CC(Nc2c3ccccc3nc3ccccc23)CC(C)(C)N1[O] | 21% |

Each compound was assayed against T1, Bacterial DNA-directed RNA polymerase (Bacteria) (assay: Stimulation of Escherichia coli DNA-primed RNA polymerase activity using [8-14C]ATP at 200 ug/ml by scintillation counting). Conditions: not given.
Format: protein-complex assay
How it was run: as §2

| SMILES | Activity |
| --- | --- |
| COc1ccc2nc3cc(Cl)ccc3c(NC3CC(C)(C)N([O])C(C)(C)C3)c2c1 | 125% |
| COc1ccc2nc3cc(Cl)ccc3c(NC3CC(C)(C)N([O])C(C)(C)C3)c2n1 | 114% |

Each compound was assayed against T1, Bacterial DNA-directed RNA polymerase (Bacteria) (assay: Inhibition of Escherichia coli DNA-primed RNA polymerase activity using [8-14C]ATP at 100 ug/ml by scintillation counting). Conditions: not given.
Format: protein-complex assay
Parameters: scale not given: the % may be the effect or the level left
How it was run: as §2

| SMILES | Activity |
| --- | --- |
| CC1(C)CC(Nc2c3ccccc3nc3ccccc23)CC(C)(C)N1[O] | 36% |

The compounds below were run against T1, Bacterial DNA-directed RNA polymerase (Bacteria) (assay: Stimulation of Escherichia coli DNA-primed RNA polymerase activity using [8-14C]ATP at 100 ug/ml by scintillation counting). Conditions: not given.
Format: protein-complex assay
How it was run: as §2

| SMILES | Activity |
| --- | --- |
| COc1ccc2nc3cc(Cl)ccc3c(NC3CC(C)(C)N([O])C(C)(C)C3)c2c1 | 129% |
| COc1ccc2nc3cc(Cl)ccc3c(NC3CC(C)(C)N([O])C(C)(C)C3)c2n1 | 110% |

These compounds were tested against T1, Bacterial DNA-directed RNA polymerase (Bacteria) (assay: Inhibition of Escherichia coli DNA-primed RNA polymerase activity using [8-14C]ATP at 50 ug/ml by scintillation counting). Conditions: not given.
Format: protein-complex assay
Parameters: scale not given: the % may be the effect or the level left
How it was run: as §2

| SMILES | Activity |
| --- | --- |
| CC1(C)CC(Nc2c3ccccc3nc3ccccc23)CC(C)(C)N1[O] | 77% |

Each compound was assayed against T1, Bacterial DNA-directed RNA polymerase (Bacteria) (assay: Stimulation of Escherichia coli DNA-primed RNA polymerase activity using [8-14C]ATP at 50 ug/ml by scintillation counting). Conditions: not given.
Format: protein-complex assay
How it was run: as §2

| SMILES | Activity |
| --- | --- |
| COc1ccc2nc3cc(Cl)ccc3c(NC3CC(C)(C)N([O])C(C)(C)C3)c2c1 | 120% |
| COc1ccc2nc3cc(Cl)ccc3c(NC3CC(C)(C)N([O])C(C)(C)C3)c2n1 | 110% |

These compounds were tested against T1, Bacterial DNA-directed RNA polymerase (Bacteria) (assay: Inhibition of Escherichia coli DNA-primed RNA polymerase activity using [8-14C]ATP at 25 ug/ml by scintillation counting). Conditions: not given.
Format: protein-complex assay
Parameters: scale not given: the % may be the effect or the level left
How it was run: as §2

| SMILES | Activity |
| --- | --- |
| CC1(C)CC(Nc2c3ccccc3nc3ccccc23)CC(C)(C)N1[O] | 96% |

These compounds were tested against T1, Bacterial DNA-directed RNA polymerase (Bacteria) (assay: Stimulation of Escherichia coli DNA-primed RNA polymerase activity using [8-14C]ATP at 25 ug/ml by scintillation counting). Conditions: not given.
Format: protein-complex assay
How it was run: as §2

| SMILES | Activity |
| --- | --- |
| COc1ccc2nc3cc(Cl)ccc3c(NC3CC(C)(C)N([O])C(C)(C)C3)c2c1 | 108% |
| COc1ccc2nc3cc(Cl)ccc3c(NC3CC(C)(C)N([O])C(C)(C)C3)c2n1 | 108% |

What follows are compounds tested on Calf thymus DNA (assay: Binding affinity to calf thymus DNA by ESR spectrum). Conditions: Bos taurus.
Format: nucleic-acid assay

| SMILES | Activity |
| --- | --- |
| COc1ccc2nc3cc(Cl)ccc3c(NC3CC(C)(C)N([O])C(C)(C)C3)c2c1 | Active |

The compounds below were run against T1, Bacterial DNA-directed RNA polymerase (Bacteria) (assay: Stimulation of Escherichia coli DNA-primed RNA polymerase activity using [8-14C]ATP by scintillation counting). Conditions: not given.
Format: protein-complex assay
How it was run: as §2

| SMILES | Activity |
| --- | --- |
| COc1ccc2nc3cc(Cl)ccc3c(NC3CC(C)(C)N([O])C(C)(C)C3)c2c1 | Dose-dependent effect |
| COc1ccc2nc3cc(Cl)ccc3c(NC3CC(C)(C)N([O])C(C)(C)C3)c2n1 | Dose-dependent effect |
